Assays:
MS2 coat protein [1] = test: apparent Kd, MS2 coat protein; higher = weaker binding; RNA-MaP array
Outline: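 Sequenced DNA templates on an Illumina sequencing chip were transcribed into the designed RNAs. These were incubated at room temperature in Tris-HCl pH 7.5 buffer containing KCl, MgCl2, BSA, DTT, tRNA and Tween20 with fluorescently labeled MS2 coat protein at 1.5 nM to 3 μM, with or without input ligand. Apparent Kd is the median of binding-curve fits per cluster, and designs with fewer than 10 clusters measured were excluded.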

MS2 coat protein [2] = test: apparent Kd, MS2 coat protein; higher = weaker binding; RNA-MaP array; FMN 200 µM where present
Outline: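 Designs on Illumina sequencing-chip clusters, transcribed by stalled E. coli RNA polymerase, were exposed to SNAP-549-labelled MS2 coat protein in doubling steps from 0.7 or 1.5 nM up to 3 µM, without and then with constant ligand. The buffer held 100 mM Tris-HCl pH 7.5, 80 mM KCl, 4 mM MgCl2, BSA, DTT, yeast tRNA and Tween-20. Apparent Kd values are medians of filtered per-cluster binding-curve fits to green signal normalised to red-channel RNA signal and control-cluster median Fmax.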

[3] = designed as: OFF switch for flavin mononucleotide, no ligand
[4] = ligand present: flavin mononucleotide, designed as: OFF switch for flavin mononucleotide
[5] = designed as: ON switch for flavin mononucleotide, no ligand
[6] = ligand present: flavin mononucleotide, designed as: ON switch for flavin mononucleotide

## AAAAGAGAAGGAUAUACAGGAAAAGAAAAGAUAUUUCAAUAACAUGAGGAUCACCCAUGUAGAAGGACUAAUAG
MS2 coat protein [1]; [3]
  apparent Kd: 11.8 nM
MS2 coat protein [1]; [4]
  apparent Kd: 9.74 nM

## AAAAGGGCAGGAUAUACAUGAGGAUCACCCAUGUUAAAGCCAACAAGAAGUUCCACUGGUAGAAGGGCCAUAGA
MS2 coat protein [1]; [3]
  apparent Kd: 8.89 nM
MS2 coat protein [1]; [4]
  apparent Kd: 8.55 nM

## AAACAGGAAGGAUAUACAUGAGGAUCACCCAUGUCAAAUAAAACAAAUAAGCAAGAAUGUAGAAGGACCAAAAU
MS2 coat protein [1]; [3]
  apparent Kd: 17.2 nM
MS2 coat protein [1]; [4]
  apparent Kd: 12.8 nM

## AAACAUGAGGAUCACCCAUGUAGAAUAAUCAGACGUUUGAACAGAAGGUGAAAACAAAUAAAACUCAAGGAUAUGUAACUAAAA
MS2 coat protein [1]; [5]
  apparent Kd: 65.6 nM
MS2 coat protein [1]; [6]
  apparent Kd: 52.5 nM

## AAACUACGACAUGAGGAUCACCCAUGUACUCCGCUAACUACACAGGAUAUAGUGAGGCCAGAGCUCUAGAAGGGUGUUAAUACG
MS2 coat protein [1]; [5]
  apparent Kd: 40.3 nM
MS2 coat protein [1]; [6]
  apparent Kd: 28.2 nM

## AAAGGUCAGGAGAAGGUGCCUCUAUUACGUCGGCAAGGAUAUCCACAGCGGGCGAUUAUGCGUACAUGAGGAUCACCCAUGUUA
MS2 coat protein [1]; [3]
  apparent Kd: 92.3 nM
MS2 coat protein [1]; [4]
  apparent Kd: 43.5 nM

## AAAUGCAUUCGAGGAUAUGUCAUGAUGUUGUAAACAGAAGGCGAGGCAUCGACAUGAGGAUCACCCAUGUGCACAGGUAAAAGU
MS2 coat protein [1]; [5]
  apparent Kd: 37.6 nM
MS2 coat protein [1]; [6]
  apparent Kd: 16.4 nM

## AAAUGGAUCGAAGGAUAUCCCCAGACAUGAGGAUCACCCAUGUGAGGGUACAGUUAUUGUUAUCAGGAGAAGGUCGCAUUCAAA
MS2 coat protein [1]; [3]
  apparent Kd: 10.3 nM
MS2 coat protein [1]; [4]
  apparent Kd: 9.5 nM

## AACAAAAGGAAGAAGGCAGUUAAACAUGAGGAUCACCCAUGUGGGACGCGGGAAAUCAACGAGACUGAGGAUAUUCAUUAAGAA
MS2 coat protein [1]; [3]
  apparent Kd: 9.84 nM
MS2 coat protein [1]; [4]
  apparent Kd: 20.9 nM

## AACAAAUGGGAAGGAUAUCGUUACAUGAGGAUCACCCAUGUCUACCUUGGGAGCGGUAGCUAUGUCGAGAAGGUCCAUGCGCGA
MS2 coat protein [1]; [5]
  apparent Kd: 394 nM
MS2 coat protein [1]; [6]
  apparent Kd: 84.1 nM

## AACGGCUGCGCGUAGGAUAUGGCCCAUCCAACAUGAGGAUCACCCAUGUGCCACGAUGAGACUUCCCAGAAGGACGGUGCGAUGAG
MS2 coat protein [1]; [5]
  apparent Kd: 18.4 nM
MS2 coat protein [1]; [6]
  apparent Kd: 11.6 nM

## AACUUUCCCUAGAAGGUCGUGUUACAACAUGAGGAUCACCCAUGUCGCCCUAGGGCUGCUGCCGCGAAGGAUAUAGGUCCGGAG
MS2 coat protein [1]; [5]
  apparent Kd: 5.77 nM
MS2 coat protein [1]; [6]
  apparent Kd: 5.32 nM

## AAUAAACAGUAGAAGGCUGAUACCUACAAAAGUCGAAGACAUGAGGAUCACCCAUGUCAGUCAUCAGAGGAUAUACGUGAAUCG
MS2 coat protein [1]; [5]
  apparent Kd: 12.3 nM
MS2 coat protein [1]; [6]
  apparent Kd: 7.49 nM

## AAUAUUAUGUCGGCCGCCACUUCCCACAAGAGGUGCCUGCACCCACAUGAGGAUCACCCAUGUCGAAGGACCGGGACGCUCAAUU
MS2 coat protein [1]; designed as: ON switch for tryptophan, no ligand
  apparent Kd: 16.8 nM
MS2 coat protein [1]; ligand present: tryptophan, designed as: ON switch for tryptophan
  apparent Kd: 15.6 nM

## AAUUCCUGUAAGAAGGGCGAUAUACAUGAGGAUCACCCAUGUCGUUGGAUUGAAGAAAAUCAGACGCAGGAUAUUAUUGGGAAC
MS2 coat protein [1]; [5]
  apparent Kd: 94.3 nM
MS2 coat protein [1]; [6]
  apparent Kd: 40 nM

## ACAAUAAAUCAAGGAUAUGAACGAAGCAAGUGAUCAGAAGGUGAAAUAAACCCAUAAACUCCAACAUGAGGAUCACCCAUGUGA
MS2 coat protein [1]; [5]
  apparent Kd: 54 nM
MS2 coat protein [1]; [6]
  apparent Kd: 35.5 nM

## ACACGUGACAAGGAUACCAGCCUGGCUAGUUCAAACCCUCACAUGAGGAUCACCCAUGUAGGCCCUUGGCAGCCUAUAGUCUAAG
MS2 coat protein [1]; designed as: OFF switch for theophylline, no ligand
  apparent Kd: 31.9 nM
MS2 coat protein [1]; ligand present: theophylline, designed as: OFF switch for theophylline
  apparent Kd: 83.9 nM

## ACAUACUUGGGAGGAUAUAUGUUCGUACGCUCGAUAGAAGGCCCAGAAGUAUAAGACAUGAGGAUCACCCAUGUGGCAAGCGUU
MS2 coat protein [1]; [5]
  apparent Kd: 11.4 nM
MS2 coat protein [1]; [6]
  apparent Kd: 8.78 nM

## UUUAUAAAGAUAGGAUAUUGUAUAAUAAUUUAAUAAGAAGGAUCACACAUGAGGAUCACCCAUGUAUGAGGAUCACCCAUGUAU
MS2 coat protein [2]; [3]
  apparent Kd: 19.7 nM
MS2 coat protein [2]; [4]
  apparent Kd: 20.3 nM

## UUUAUAAAUUAGAAGGCAUGAUGAAUUACAAUAGACAUGAGGAUCACCCAUGUGUGUUCAUGUCAUGAGGAUAUAGUCAUAUAU
MS2 coat protein [2]; [5]
  apparent Kd: 17.5 nM
MS2 coat protein [2]; [6]
  apparent Kd: 9.93 nM

## UUUAUAAAUUAGAAGGCGAGAUGAAUUACAAUAGACAUGAGGAUCACCCAUGUGUACCCAUGUCUUGAGGAUAUAGUCAUAUAU
MS2 coat protein [2]; [5]
  apparent Kd: 132 nM
MS2 coat protein [2]; [6]
  apparent Kd: 48 nM

## UUUAUACAUGAGGAUCACCCAUGUGAGGAUAUGCUUUAUUAUUAUUAUUAUUAUUAUUGCAGAAGGCACGUUAU
MS2 coat protein [2]; [3]
  apparent Kd: 39.3 nM
MS2 coat protein [2]; [4]
  apparent Kd: 54.8 nM

## UUUAUAUUCAGAGGAUAUUAAUGUAGUAUAACAUAAGAAGGCUGUUUGUUUUGUAAAGUAAUUCUACAUGAGGAUCACCCAUGU
MS2 coat protein [2]; [5]
  apparent Kd: 21.4 nM
MS2 coat protein [2]; [6]
  apparent Kd: 16.2 nM

## UUUAUGUGAGGAUAUCAGUAGUAAAAAAAUAAAAUUACUACUGAGAAGGCACAUGAGGAUCACCCAUGUGCUUC
MS2 coat protein [2]; [3]
  apparent Kd: 19.5 nM
MS2 coat protein [2]; [4]
  apparent Kd: 15.1 nM

## UUUCUUGGGCAAGGAUAUCCUGUGCGGUUCCGGCUCGUGUCUGUCACAUGAGGAUCACCCAUGUGGGAGAAGGUGCCUGCGGUA
MS2 coat protein [2]; [3]
  apparent Kd: 6.41 nM
MS2 coat protein [2]; [4]
  apparent Kd: 6.77 nM

## UUUGAAUUGCAAGGAUAUCUUAUUUAGAUUUUAAGAGAAGGUGCUUUACAGUUACAUGAGGAUCACCCAUGUCUUUCUUUUUAU
MS2 coat protein [2]; [5]
  apparent Kd: 24.8 nM
MS2 coat protein [2]; [6]
  apparent Kd: 20 nM

## UUUGAUAGCACAGGAUAUUGUCAUUUGAGUUGUCAAGAAGGGUGUACAUGAGGAUCACCCAUGUAAUGGUUGCCUCGCUGACUU
MS2 coat protein [2]; [3]
  apparent Kd: 175 nM
MS2 coat protein [2]; [4]
  apparent Kd: 279 nM

## UUUGGUUGUGUAGGAUAUGUGUGGCGGGCUGGCACAGAAGGACAUGAGGAUCACCCAUGUGGUUUGGGUUGGGUGGUUGGCCCG
MS2 coat protein [2]; [3]
  apparent Kd: 943 nM
MS2 coat protein [2]; [4]
  apparent Kd: 771 nM

## UUUGUUUUGCAAGGAUAUGUUUAAUUUUAUUUUCCUUACACAUGAGGAUCACCCAUGUUAUUCUUACAGAAGGUGCGUAAUUUG
MS2 coat protein [2]; [3]
  apparent Kd: 165 nM
MS2 coat protein [2]; [4]
  apparent Kd: 166 nM

## UUUUAACAUGAGGAUCACCCAUGUGAGGAUAUCGAAAUUUAUAUUAAUAUUAAUAAUACGAGAAGGCACAUUUU
MS2 coat protein [2]; [3]
  apparent Kd: 80.7 nM
MS2 coat protein [2]; [4]
  apparent Kd: 79.8 nM

## UUUUAACAUGAGGAUCACCCAUGUGAGGAUAUCGAAAUUUAUAUUAAUAUUUAUAAUACGAGAAGGCACAUUUU
MS2 coat protein [2]; [3]
  apparent Kd: 85 nM
MS2 coat protein [2]; [4]
  apparent Kd: 90.6 nM

## UUUUAACAUGAGGAUCACCCAUGUGAGGAUAUCGAAAUUUAUAUUUAUAUUAAUUUAACGAGAAGGCACAUUUU
MS2 coat protein [2]; [3]
  apparent Kd: 91.2 nM
MS2 coat protein [2]; [4]
  apparent Kd: 114 nM

## UUUUAGCAGUCAGGAUAUGCAACGCACAACGACGCAGAAGGGACAUGAGGAUCACCCAUGUUAUGGUUCUGGUACUAUGACGUU
MS2 coat protein [2]; [3]
  apparent Kd: 18.1 nM
MS2 coat protein [2]; [4]
  apparent Kd: 24.6 nM

## UUUUAGUAAGGAUAUGCGUAGAUCUCGGAAACGAGAUCUACGCAGAAGGUACAUGAGGAUCACCCAUGUAGAUU
MS2 coat protein [2]; [3]
  apparent Kd: 17.4 nM
MS2 coat protein [2]; [4]
  apparent Kd: 22.3 nM

## UUUUAGUGAGGAUAUACAUUUUUUUAAUUAUUUAUAAUAUUACAUGAGGAUCACCCAUGUAGAAGGCACAUUUU
MS2 coat protein [2]; [3]
  apparent Kd: 24.3 nM
MS2 coat protein [2]; [4]
  apparent Kd: 22.4 nM

## UUUUAUUAGUAAGGAUAUACUAGCGAUUAGCUUGUAGAAGGUACAGUCUUAUGUAUAACAUGUUAACAUGAGGAUCACCCAUGU
MS2 coat protein [2]; [5]
  apparent Kd: 59.5 nM
MS2 coat protein [2]; [6]
  apparent Kd: 36.1 nM

## UUUUCGGCAGGAUAUACAUGAGGAUCACCCAUGUAAAUUUUUCGUUUAACUUGAAUGUGUAGAAGGGCCAUUUU
MS2 coat protein [2]; [3]
  apparent Kd: 23.3 nM
MS2 coat protein [2]; [4]
  apparent Kd: 23.6 nM

## UUUUUACAUGAGGAUCACCCAUGUGAGGAUAUGGUUUCGCUGGCCGUAGCCAGUGGAACCAGAAGGCGCGUGAU
MS2 coat protein [2]; [3]
  apparent Kd: 95 nM
MS2 coat protein [2]; [4]
  apparent Kd: 136 nM

## UUUUUAUUUGCAGGAUAUUGUAUUUUAUUACAUCAAGAAGGGCAUUACAUGAGGAUCACCCAUGUCAUCCUAUGGUUAACUAGU
MS2 coat protein [2]; [3]
  apparent Kd: 9.62 nM
MS2 coat protein [2]; [4]
  apparent Kd: 9.77 nM

## UUUUUGUCAGAGGAUAUCAUAGUCAGUUUUAAGUGAGAAGGUUGAACAUGAGGAUCACCCAUGUGACCUUGGUG
MS2 coat protein [2]; [3]
  apparent Kd: 23.6 nM
MS2 coat protein [2]; [4]
  apparent Kd: 21.6 nM

## UUUUUGUCAGGAUAUGAGUCGUAGAACAAUAGUACUACGUCUCAGAAGGGACAUGAGGAUCACCCAUGUGCCUC
MS2 coat protein [2]; [3]
  apparent Kd: 26 nM
MS2 coat protein [2]; [4]
  apparent Kd: 143 nM

## UUUUUGUGAGGAUAUCAGUAGUAGAACAAUAGUACUACUACUGAGAAGGCACAUGAGGAUCACCCAUGUUCCUC
MS2 coat protein [2]; [3]
  apparent Kd: 58.1 nM
MS2 coat protein [2]; [4]
  apparent Kd: 325 nM

Source: the EternaBench riboswitch data
